Measurements from ChEMBL document CHEMBL1250442, “Inhibiting gene expression at transcription start sites in chromosomal DNA with antigene RNAs” (Nat Chem Biol, 2005).
Active and inactive are the calls of the source. The rule behind the calls is not given here.

Experiments:
T47D [1] = assay: Inhibition of PR-B gene expression in human T47D cells harboring inactive DNA methyltransferase-1 at 100 nM by syber green assay; assay type: functional, cell-based
T47D [2] = assay: Inhibition of PR-A gene expression in human T47D cells at 25 nM by syber green assay in presence of 10 nM estradiol; assay type: functional, cell-based
T47D [3] = assay: Inhibition of PR-B gene expression in human T47D cells at 25 nM by syber green assay in presence of 10 nM estradiol; assay type: functional, cell-based
T47D [4] = assay: Inhibition of PR-A mRNA gene expression in human T47D cells at 100 nM by syber green assay; assay type: functional
Method in brief: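 T47D cells plated at 80,000/well without antibiotics two days before Oligofectamine transfection with agRNA duplex (25 or 100 nM final); medium changed at 24 h, harvest day 5 unless stated otherwise. TRIzol total RNA; PR mRNA by real-time PCR with SYBR Green: 50 °C 2 min, 95 °C 10 min, 40 cycles 95 °C 15 s/60 °C 1 min.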

T47D [5] = assay: Inhibition of PR-B mRNA gene expression in human T47D cells at 100 nM by syber green assay; assay type: functional
Method in brief: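 T47D cells in RPMI-1640 with 10% FBS, NEAA, insulin, 37 °C, 5% CO2. Plated two days before transfection without antibiotics. Oligofectamine-mediated duplex RNA transfection at 100 nM final, medium changed at 24 h, harvest five days post-transfection. Total RNA extracted with TRIzol. hPR mRNA quantified by SYBR Green qPCR: 50 °C 2 min, 95 °C 10 min, then 40 cycles of 95 °C 15 s / 60 °C 1 min.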

T47D [6] = assay: Inhibition of PR-A gene expression in human T47D cells harboring inactive DNA methyltransferase-1 at 100 nM by syber green assay; assay type: functional, cell-based
T47D [7] = assay: Inhibition of androgen receptor expression in human T47D cells after 12 days at 100 nM by syber green assay; assay type: functional, cell-based
Method in brief: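 AR expression in T47D cells, grown in RPMI-1640 with 10% FBS, NEAA and insulin. Plated antibiotic-free two days before Oligofectamine transfection with 100 nM duplex RNA; medium replaced after 24 h. TRIzol total RNA. SYBR Green real-time PCR: 50 °C 2 min, 95 °C 10 min, 40 cycles of 95 °C 15 s and 60 °C 1 min.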

T47D [8] = assay: Effect of DNA methylation at (-178) CpG site near androgen receptor transcription start site (-13) in human T47D cells by sodium bisulfite sequencing analysis; assay type: functional, cell-based
Method in brief: (§1)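 T47D cells (RPMI-1640, 10% FBS, NEAA, insulin; 37 °C, 5% CO2) transfected with agRNA duplexes via Oligofectamine, medium changed at 24 h. Genomic DNA bisulphite-treated, regions around AR and hPR-B start sites PCR-amplified (HotStarTaq, 100 ng treated DNA), gel-purified, TOPO TA cloned; 5–15 colonies per plate miniprepped and sequenced.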

T47D [9] = assay: Effect of DNA methylation at (-172) CpG site near androgen receptor transcription start site (-13) in human T47D cells by sodium bisulfite sequencing analysis; assay type: functional, cell-based; method in brief: as §1
T47D [10] = assay: Effect of DNA methylation at (-167) CpG site near androgen receptor transcription start site (-13) in human T47D cells by sodium bisulfite sequencing analysis; assay type: functional, cell-based; method in brief: as §1
T47D [11] = assay: Effect of DNA methylation at (-132) CpG site near androgen receptor transcription start site (-13) in human T47D cells by sodium bisulfite sequencing analysis; assay type: functional, cell-based; method in brief: as §1
T47D [12] = assay: Effect of DNA methylation at (-126) CpG site near androgen receptor transcription start site (-13) in human T47D cells by sodium bisulfite sequencing analysis; assay type: functional, cell-based; method in brief: as §1
T47D [13] = assay: Effect of DNA methylation at (-124) CpG site near androgen receptor transcription start site (-13) in human T47D cells by sodium bisulfite sequencing analysis; assay type: functional, cell-based; method in brief: as §1
T47D [14] = assay: Effect of DNA methylation at (-122) CpG site near androgen receptor transcription start site (-13) in human T47D cells by sodium bisulfite sequencing analysis; assay type: functional, cell-based; method in brief: as §1
T47D [15] = assay: Effect of DNA methylation at (-57) CpG site near androgen receptor transcription start site (-13) in human T47D cells by sodium bisulfite sequencing analysis; assay type: functional, cell-based; method in brief: as §1
T47D [16] = assay: Effect of DNA methylation at (-52) CpG site near androgen receptor transcription start site (-13) in human T47D cells by sodium bisulfite sequencing analysis; assay type: functional, cell-based; method in brief: as §1
T47D [17] = assay: Effect of DNA methylation at (-43) CpG site near androgen receptor transcription start site (-13) in human T47D cells by sodium bisulfite sequencing analysis; assay type: functional, cell-based; method in brief: as §1
T47D [18] = assay: Effect of DNA methylation at (-36) CpG site near androgen receptor transcription start site (-13) in human T47D cells by sodium bisulfite sequencing analysis; assay type: functional, cell-based; method in brief: as §1
T47D [19] = assay: Effect of DNA methylation at (-31) CpG site near androgen receptor transcription start site (-13) in human T47D cells by sodium bisulfite sequencing analysis; assay type: functional, cell-based; method in brief: as §1
T47D [20] = assay: Effect of DNA methylation at (+1) CpG site near androgen receptor transcription start site (-13) in human T47D cells by sodium bisulfite sequencing analysis; assay type: functional, cell-based
Method in brief: (§2)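 T47D cells grown in RPMI-1640 with 10% FBS, 0.5% NEAA, insulin and P/S at 37 °C, 5% CO2. They were plated at 80,000 cells/well 2 days before lipid transfection with 25 nM or 100 nM duplex, with medium changed at 24 h. Cells were harvested 5 days post-transfection. 100 ng bisulfite-treated DNA was PCR-amplified, and products were TA-cloned. 5–15 colonies per plate were sequenced.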

T47D [21] = assay: Effect of DNA methylation at (+11) CpG site near androgen receptor transcription start site (-13) in human T47D cells by sodium bisulfite sequencing analysis; assay type: functional, cell-based; method in brief: as §2
T47D [22] = assay: Effect of DNA methylation at (+19) CpG site near androgen receptor transcription start site (-13) in human T47D cells by sodium bisulfite sequencing analysis; assay type: functional, cell-based; method in brief: as §2
T47D [23] = assay: Effect of DNA methylation at (+43) CpG site near androgen receptor transcription start site (-13) in human T47D cells by sodium bisulfite sequencing analysis; assay type: functional, cell-based; method in brief: as §1

**Q.** Which inhibition (T47D [1]) does the source give for Cc1cn([C@H]2C[C@H](OP(=O)(O)OC[C@H]3O[C@@H](n4cc(C)c(=O)[nH]c4=O)C[C@@H]3O)[C@@H](COP(=O)(O)O[C@H]3[C@@H](O)[C@H](n4ccc(N)nc4=O)O[C@@H]3COP(=O)(O)O[C@H]3[C@@H](O)[C@H](n4cnc5c(=O)[nH]c(N)nc54)O[C@@H]3COP(=O)(O)O[C@H]3[C@@H](O)[C@H](n4cnc5c(N)ncnc54)O[C@@H]3COP(=O)(O)O[C@H]3[C@@H](O)[C@H](n4ccc(N)nc4=O)O[C@@H]3COP(=O)(O)O[C@H]3[C@@H](O)[C@H](n4cnc5c(N)ncnc54)O[C@@H]3COP(=O)(O)O[C@H]3[C@@H](O)[C@H](n4ccc(N)nc4=O)O[C@@H]3COP(=O)(O)O[C@H]3[C@@H](O)[C@H](n4ccc(N)nc4=O)O[C@@H]3COP(=O)(O)O[C@H]3C[C@H](n4ccc(=O)[nH]c4=O)O[C@@H]3COP(=O)(O)O[C@H]3[C@@H](O)[C@H](n4cnc5c(=O)[nH]c(N)nc54)O[C@@H]3COP(=O)(O)O[C@H]3[C@@H](O)[C@H](n4cnc5c(N)ncnc54)O[C@@H]3COP(=O)(O)O[C@H]3[C@@H](O)[C@H](n4cnc5c(=O)[nH]c(N)nc54)O[C@@H]3COP(=O)(O)O[C@H]3[C@@H](O)[C@H](n4ccc(N)nc4=O)O[C@@H]3COP(=O)(O)O[C@H]3[C@@H](O)[C@H](n4cnc5c(=O)[nH]c(N)nc54)O[C@@H]3COP(=O)(O)O[C@H]3[C@@H](O)[C@H](n4ccc(N)nc4=O)O[C@@H]3COP(=O)(O)O[C@H]3[C@@H](O)[C@H](n4ccc(=O)[nH]c4=O)O[C@@H]3COP(=O)(O)O[C@H]3[C@@H](O)[C@H](n4ccc(N)nc4=O)O[C@@H]3CO[PH](=O)O[C@H]3[C@@H](O)[C@H](n4ccc(=O)[nH]c4=O)O[C@@H]3COP(=O)(O)O[C@H]3[C@@H](O)[C@H](n4ccc(N)nc4=O)O[C@@H]3COP(=O)(O)O[C@H]3[C@@H](O)[C@H](n4ccc(=O)[nH]c4=O)O[C@@H]3CO)O2)c(=O)[nH]c1=O (some centres not stated) here?
**A.** Active

**Q.** What about the inhibition (T47D [2]) of the same molecule?
**A.** Active

**Q.** What about the inhibition (T47D [3]) of the same molecule?
**A.** Active

**Q.** And the inhibition at 0.1 µM (T47D [4])?
**A.** < 20%

**Q.** What about the inhibition at 0.1 µM (T47D [5]) of the same molecule?
**A.** < 20%

**Q.** What about the inhibition (T47D [6]) of the same molecule?
**A.** Active

**Q.** Which results are given for Cc1cn(CC(=O)N(CCNC(=O)CN(CCNC(=O)CN(CCNC(=O)CN(CCNC(=O)CN(CCNC(=O)CN(CCNC(=O)CN(CCNC(=O)CN(CCNC(=O)CN(CCNC(=O)CN(CCNC(=O)CN(CCNC(=O)CN(CCNC(=O)CN(CCNC(=O)CN(CCNC(=O)CN(CCNC(=O)CN(CCNC(=O)CN(CCNC(=O)CN(CCNC(=O)CN(CCNC(=O)CN(CCNC(=O)CN)C(=O)Cn2ccc(N)nc2=O)C(=O)Cn2ccc(=O)[nH]c2=O)C(=O)Cn2ccc(N)nc2=O)C(=O)Cn2ccc(=O)[nH]c2=O)C(=O)Cn2ccc(N)nc2=O)C(=O)Cn2ccc(N)nc2=O)C(=O)Cn2cnc3c(N)ncnc32)C(=O)Cn2ccc(N)nc2=O)C(=O)Cn2ccc(N)nc2=O)C(=O)Cn2ccc(=O)[nH]c2=O)C(=O)Cn2ccc(N)nc2=O)C(=O)Cn2ccc(N)nc2=O)C(=O)Cn2ccc(N)nc2=O)C(=O)Cn2cnc3c(N)ncnc32)C(=O)Cn2cnc3c(=O)[nH]c(N)nc32)C(=O)Cn2ccc(N)nc2=O)C(=O)Cn2cnc3c(=O)[nH]c(N)nc32)C(=O)Cn2ccc(N)nc2=O)C(=O)Cn2ccc(N)nc2=O)CC(=O)NCCN(CC(=O)NCC(=O)O)C(=O)Cn2cc(C)c(=O)[nH]c2=O)c(=O)[nH]c1=O?
**A.** inhibition (T47D [2]): Active; inhibition (T47D [3]): Active; inhibition at 0.1 µM (T47D [4]): 100%; inhibition at 0.1 µM (T47D [5]): 100%; inhibition (T47D [7]): Active; Activity (T47D [8]): inactive; Activity (T47D [9]): inactive; Activity (T47D [10]): inactive; Activity (T47D [11]): inactive; Activity (T47D [12]): inactive; Activity (T47D [13]): inactive; Activity (T47D [14]): inactive; Activity (T47D [15]): inactive; Activity (T47D [16]): inactive; Activity (T47D [17]): inactive; Activity (T47D [18]): inactive; Activity (T47D [19]): inactive; Activity (T47D [20]): inactive; Activity (T47D [21]): inactive; Activity (T47D [22]): inactive; Activity (T47D [23]): inactive
